Reference: ChEMBL document CHEMBL4251591, “Primaquine hybrids as promising antimycobacterial and antimalarial agents” (Eur J Med Chem, 2018)
≈ marks a conversion by molar mass, not a printed value.

Experiments:
[1] = tested on: Mycobacterium avium; experiment: Antimycobacterial activity against Mycobacterium avium subsp. paratuberculosis CIT03 clinical isolate after 11 days by Alamar Blue assay; type: functional; conditions: CIT03, 264 h
[2] = tested on: Mycobacterium tuberculosis; experiment: Antimycobacterial activity against Mycobacterium tuberculosis H37Ra ATCC 25177 after 7 days by Alamar Blue assay; type: functional; conditions: H37Ra ATCC 25177, 168 h
In short: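 Log-phase culture washed and resuspended in supplemented Middlebrook 7H9GC broth, adjusted to McFarland No. 1, then diluted 1:20. Equal volumes of culture and DMSO-prepared compound dilutions were tested in duplicate for 7 days. 10% AlamarBlue was added, with 570/600 nm readings for background and after 24 h reincubation. Blue meant no growth, pink meant growth. MIC was the lowest concentration without visible growth.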

[3] = tested on: Mycobacterium avium complex sp.; experiment: Antimycobacterial activity against Mycobacterium avium complex CIT19/06 clinical isolate after 5 days by Alamar Blue assay; type: functional; conditions: CIT19/06, 120 h
[4] = tested on: L6; experiment: Cytotoxicity against rat L6 cells after 70 hrs by Alamar Blue-based assay; type: cell-based; conditions: L6, 70 h
In short: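 Rat skeletal myoblast L-6 cells, 4000 per well, in RPMI 1640 with 10% FBS and L-glutamine. Eleven 3-fold serial dilutions spanning 100 to 0.002 were tested for 70 h. Alamar Blue was then added for 2 h and fluorescence read at ex 536 / em 588 nm. IC50 came from linear regression of sigmoid curves, averaged over two replicate experiments, with podophyllotoxin as control.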

[5] = tested on: Plasmodium berghei; experiment: Antimalarial activity against liver stage of firefly luciferase-expressing Plasmodium berghei infected in human HuH7 cells measured after 48 hrs post parasite addition by luciferase-based luminescence assay; type: functional, organism-based; conditions: Huh-7, 48 h
In short: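 HuH7 hepatoma cells seeded at 1.0 × 10^4 per well the day before infection. Drug-containing medium was added 1 h before 1.0 × 10^4 sporozoites, followed by centrifugation at 1800 × g for 5 min. Infection load was read by bioluminescence 48 h later, and host viability by CellTiter-Blue. IC50 came from nonlinear regression of normalized dose-response curves.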

[6] = tested on: HEK293; experiment: Cytotoxicity against human HEK293 cells; type: cell-based

Row | SMILES | MIC [1] | MIC [2] | MIC [3] | IC50 [4] | IC50 [5] | IC50 [6]
1 | COc1cc(NC(C)CCCNC(=O)NNC(=O)Nc2cccc(O)c2)c2ncccc2c1 (stereo unspecified) | 128 µg/mL (≈ 283 µM) | 128 µg/mL (≈ 283 µM) | 256 µg/mL (≈ 566 µM) |  |  | 
2 | COc1cc(NC(C)CCCNC(=O)N(C)C(c2ccccc2)c2ccccc2)c2ncccc2c1 (stereo unspecified) | 128 µg/mL (≈ 265 µM) | 128 µg/mL (≈ 265 µM) | 128 µg/mL (≈ 265 µM) | 80.5 µg/mL (≈ 167 µM) |  | 
3 | COc1cc(NC(C)CCCNC(=O)NCCO)c2ncccc2c1 (stereo unspecified) | 64 µg/mL (≈ 185 µM) | 32 µg/mL (≈ 92.4 µM) | 64 µg/mL (≈ 185 µM) |  |  | 
4 | COc1cc(NC(C)CCCNC(=O)/C=C/c2ccc(C(F)(F)F)cc2)c2ncccc2c1 (stereo unspecified) | 64 µg/mL (≈ 140 µM) | 32 µg/mL (≈ 69.9 µM) | 128 µg/mL (≈ 280 µM) |  |  | 
5 | COc1cc(NC(C)CCCNC(=O)NN)c2ncccc2c1 (stereo unspecified) | 32 µg/mL (≈ 101 µM) | 32 µg/mL (≈ 101 µM) | 32 µg/mL (≈ 101 µM) |  |  | 
6 | COc1cc(NC(C)CCCNC(=O)Nc2cccc(F)c2)c2ncccc2c1 (stereo unspecified) | 4 µg/mL (≈ 10.1 µM) | 2 µg/mL (≈ 5.04 µM) | 8 µg/mL (≈ 20.2 µM) | 9.18 µg/mL (≈ 23.2 µM) |  | 
7 | COc1cc(NC(C)CCCNC(=O)/C=C/c2ccc(OC)c(OC)c2)c2ncccc2c1 (stereo unspecified) | 128 µg/mL (≈ 285 µM) | 128 µg/mL (≈ 285 µM) | 256 µg/mL (≈ 569 µM) | > 100 µg/mL |  | 
8 | COc1cc(NC(C)CCCNC(=O)NC2CCCCC2)c2ncccc2c1 (stereo unspecified) | 16 µg/mL (≈ 41.6 µM) | 16 µg/mL (≈ 41.6 µM) | 32 µg/mL (≈ 83.2 µM) |  |  | 
9 | NNC(=O)c1ccncc1 [ISONIAZID] | > 256 µg/mL | 5 µg/mL (≈ 36.5 µM) | > 256 µg/mL |  |  | 
10 | COc1cc(NC(C)CCCNC(=O)NNC(=O)NCCCCCO)c2ncccc2c1 (stereo unspecified) | 256 µg/mL (≈ 573 µM) | 256 µg/mL (≈ 573 µM) | 256 µg/mL (≈ 573 µM) |  |  | 
11 | COc1cc(NC(C)CCCNC(=O)NCCCC(C)Nc2cc(OC)cc3cccnc23)c2ncccc2c1 (stereo unspecified) | 128 µg/mL (≈ 235 µM) | 128 µg/mL (≈ 235 µM) | 256 µg/mL (≈ 470 µM) | > 100 µg/mL |  | 
12 | O=C(O)c1cn(C2CC2)c2cc(N3CCNCC3)c(F)cc2c1=O [CIPROFLOXACIN] |  | 16 µg/mL (≈ 48.3 µM) |  |  |  | 
13 | COc1ccc(C(=NNC(=O)NCCCC(C)Nc2cc(OC)cc3cccnc23)c2ccc(OC)cc2)cc1 (stereo unspecified) | 128 µg/mL (≈ 236 µM) | 128 µg/mL (≈ 236 µM) | 256 µg/mL (≈ 473 µM) | > 100 µg/mL |  | 
14 | COc1ccc(C(=NNC(=O)NNC(=O)NCCCC(C)Nc2cc(OC)cc3cccnc23)c2ccc(OC)cc2)cc1 (stereo unspecified) | 4 µg/mL (≈ 6.67 µM) | 2 µg/mL (≈ 3.34 µM) | 16 µg/mL (≈ 26.7 µM) |  | 82.8 nM | 
15 | COc1cc(NC(C)CCCNC(=O)NNC(=O)Nc2ccc(F)cc2)c2ncccc2c1 (stereo unspecified) |  |  |  |  | 1870 nM | 
16 | COc1ccc(/C(=N/NC(=O)NNC(=O)NCCCC(C)Nc2cc(OC)cc3cccnc23)c2ccccc2)cc1 (stereo unspecified) | 4 µg/mL (≈ 7.02 µM) | 2 µg/mL (≈ 3.51 µM) | 16 µg/mL (≈ 28.1 µM) |  |  | 
17 | COc1cc(NC(C)CCCNC(=O)NNC(=O)NCCCO)c2ncccc2c1 (stereo unspecified) | 256 µg/mL (≈ 612 µM) | 256 µg/mL (≈ 612 µM) | 256 µg/mL (≈ 612 µM) |  |  | 
18 | COc1cc(NC(C)CCCNC(=O)NNC(=O)Nc2cccc(C(F)(F)F)c2)c2ncccc2c1 (stereo unspecified) | 128 µg/mL (≈ 254 µM) | 128 µg/mL (≈ 254 µM) | 128 µg/mL (≈ 254 µM) |  |  | 
19 | COc1cc(NC(C)CCCNC(=O)Nc2cc(C(F)(F)F)cc(C(F)(F)F)c2)c2ncccc2c1 (stereo unspecified) |  |  |  |  |  | 7.67 µg/mL (≈ 14.9 µM)
20 | COc1cc(NC(C)CCCNC(=O)/C(C)=C/c2ccccc2)c2ncccc2c1 (stereo unspecified) |  |  |  | > 100 µg/mL | 724 nM | 
21 | COc1cc(NC(C)CCCNC(=O)NNC(=O)Nc2ccc(C(F)(F)F)cc2)c2ncccc2c1 (stereo unspecified) | 128 µg/mL (≈ 254 µM) | 128 µg/mL (≈ 254 µM) | 128 µg/mL (≈ 254 µM) |  | 74.9 nM | 
22 | COc1cc(NC(C)CCCNC(=O)Nc2cccc(Cl)c2)c2ncccc2c1 (stereo unspecified) | 16 µg/mL (≈ 38.7 µM) | 16 µg/mL (≈ 38.7 µM) | 16 µg/mL (≈ 38.7 µM) | 10 µg/mL (≈ 24.2 µM) |  | 
23 | COc1cc(NC(C)CCCNC(=O)/C=C/c2cccc(C(F)(F)F)c2)c2ncccc2c1 (stereo unspecified) | 32 µg/mL (≈ 69.9 µM) | 32 µg/mL (≈ 69.9 µM) | 128 µg/mL (≈ 280 µM) |  |  | 
24 | COc1cc(NC(C)CCCNC(=O)NNC(=O)Nc2cccc(Cl)c2)c2ncccc2c1 (stereo unspecified) | 128 µg/mL (≈ 272 µM) | 128 µg/mL (≈ 272 µM) | 256 µg/mL (≈ 544 µM) |  |  | 
25 | COc1cc(NC(C)CCCNC(=O)Nc2ccc(Cl)c(C(F)(F)F)c2)c2ncccc2c1 (stereo unspecified) | 16 µg/mL (≈ 33.3 µM) | 16 µg/mL (≈ 33.3 µM) | 16 µg/mL (≈ 33.3 µM) |  |  | 
26 | COc1cc(NC(C)CCCNC(=O)NC2CCCC2)c2ncccc2c1 (stereo unspecified) | 16 µg/mL (≈ 43.2 µM) | 16 µg/mL (≈ 43.2 µM) | 32 µg/mL (≈ 86.4 µM) |  |  | 
27 | COc1cc(NC(C)CCCNC(=O)NNC(=O)Nc2ccc(O)cc2)c2ncccc2c1 (stereo unspecified) | 128 µg/mL (≈ 283 µM) | 128 µg/mL (≈ 283 µM) | 256 µg/mL (≈ 566 µM) |  |  | 
28 | COc1cc(NC(C)CCCNC(=O)Nc2ccc(F)cc2)c2ncccc2c1 (stereo unspecified) | 16 µg/mL (≈ 40.4 µM) | 8 µg/mL (≈ 20.2 µM) | 16 µg/mL (≈ 40.4 µM) | 9.3 µg/mL (≈ 23.5 µM) |  | 
